Experimental data: ChEMBL document CHEMBL1133678, “Synthesis of new indeno[1,2-c]isoquinolines: cytotoxic non-camptothecin topoisomerase I inhibitors” (2000)

Tested on: MDA-MB-435
Assay: Antiproliferative activity was determined for 50% growth inhibition against human breast MDA-MB-435 cell line
Assay type: functional
Settings: not given
In short: (§1)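 Human cancer cell lines from the roughly 55-line panel. GI50 is the concentration giving 50% growth inhibition. The test range was 10^-4 to 10^-8 M. Values outside the range were set to the minimum (10^-8 M) or the maximum (10^-4 M).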

Row | SMILES | GI50 [µM]
1 | COc1cc2c(cc1OC)-c1c(c3cc(OC)c(OC)cc3c(=O)n1CCCNCCO)C2=O.Cl | 1.43

Same assay, conditions: Homo sapiens, MDA-MB-435

Row | GI50 [µM] | SMILES
2 | 76.7 | O=C1c2ccccc2-c2c1c1ccccc1c(=O)n2CCO
3 | > 100 | COc1cc2c(cc1OC)-c1c(c3ccccc3c(=O)n1CCCCl)C2=O
4 | 80.5 | COc1cc2c3c(n(CCCCl)c(=O)c2cc1OC)-c1cc2c(cc1C3=O)OCO2
5 | 39.7 | O=C1c2ccccc2-c2c1c1ccccc1c(=O)n2CCCO

The remaining lines, values behind:

Row | SMILES | GI50 [µM]
6 | CCCCn1c2c(c3cc(OC)c(OC)cc3c1=O)Cc1cc3c(cc1-2)OCO3 | 92.4
7 | CCn1c2c(c3cc(OC)c(OC)cc3c1=O)Cc1cc3c(cc1-2)OCO3 | > 100
8 | O=C1c2cc3c(cc2-c2c1c1ccccc1c(=O)n2CCCNCCCO)OCO3 | 19.9
9 | COc1cc2c3c(n(CCCN)c(=O)c2cc1OC)-c1cc2c(cc1C3=O)OCO2.Cl | 1.21

Tested on: HCT-116
Assay: Antiproliferative activity was determined for 50% growth inhibition against human colon HCT116 cell line
Assay type: functional
Settings: not given
In short: as §1

Row | SMILES | GI50 [µM]
10 | COc1cc2c(cc1OC)-c1c(c3cc(OC)c(OC)cc3c(=O)n1CCCNCCO)C2=O.Cl | 0.39

Same assay, conditions: Homo sapiens, HCT-116

Row | GI50 [µM] | SMILES
11 | 4.95 | O=C1c2ccccc2-c2c1c1ccccc1c(=O)n2CCO
12 | > 100 | COc1cc2c(cc1OC)-c1c(c3ccccc3c(=O)n1CCCCl)C2=O
13 | 72.6 | COc1cc2c3c(n(CCCCl)c(=O)c2cc1OC)-c1cc2c(cc1C3=O)OCO2
14 | 3.64 | O=C1c2ccccc2-c2c1c1ccccc1c(=O)n2CCCO

Further lines, the molecule ahead of its results:

Row | SMILES | GI50 [µM]
15 | CCCCn1c2c(c3cc(OC)c(OC)cc3c1=O)Cc1cc3c(cc1-2)OCO3 | 13.2
16 | CCn1c2c(c3cc(OC)c(OC)cc3c1=O)Cc1cc3c(cc1-2)OCO3 | > 100
17 | O=C1c2cc3c(cc2-c2c1c1ccccc1c(=O)n2CCCNCCCO)OCO3 | 12.5
18 | COc1cc2c3c(n(CCCN)c(=O)c2cc1OC)-c1cc2c(cc1C3=O)OCO2.Cl | 0.13

Tested on: Panel (Carcinoma cell lines)
Assay: Mean graph midpoint for growth inhibition of all human cancer cell lines
Assay type: functional
Parameters: unit: µM
Settings: not given
In short: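 Mean graph midpoint across all cell lines successfully tested in the roughly 55-line human cancer panel. Each line's GI50 is the 50% growth-inhibition concentration, tested over 10^-4 to 10^-8 M. Out-of-range values were set to 10^-8 M or 10^-4 M before averaging.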

Row | SMILES | MGM
19 | CCCCn1c2c(c3cc(OC)c(OC)cc3c1=O)Cc1cc3c(cc1-2)OCO3 | 21.3
20 | O=C1c2ccccc2-c2c1c1ccccc1c(=O)n2CCO | 14.5
21 | CCn1c2c(c3cc(OC)c(OC)cc3c1=O)Cc1cc3c(cc1-2)OCO3 | 85.1
22 | O=C1c2cc3c(cc2-c2c1c1ccccc1c(=O)n2CCCNCCCO)OCO3 | 15.5
23 | COc1cc2c3c(n(CCCN)c(=O)c2cc1OC)-c1cc2c(cc1C3=O)OCO2.Cl | 0.16
24 | COc1cc2c(cc1OC)-c1c(c3ccccc3c(=O)n1CCCCl)C2=O | 76.1
25 | COc1cc2c3c(n(CCCCl)c(=O)c2cc1OC)-c1cc2c(cc1C3=O)OCO2 | 47.9
26 | O=C1c2ccccc2-c2c1c1ccccc1c(=O)n2CCCO | 10.3
27 | COc1cc2c(cc1OC)-c1c(c3cc(OC)c(OC)cc3c(=O)n1CCCNCCO)C2=O.Cl | 0.68

Tested on: UACC-62
Assay: Antiproliferative activity was determined for 50% growth inhibition against human melanoma UACC-62 cell line
Assay type: functional
Settings: not given
In short: as §1

Row | SMILES | GI50 [µM]
28 | COc1cc2c(cc1OC)-c1c(c3cc(OC)c(OC)cc3c(=O)n1CCCNCCO)C2=O.Cl | 0.73

Same assay, conditions: Homo sapiens, UACC-62

Row | SMILES | GI50 [µM]
29 | CCCCn1c2c(c3cc(OC)c(OC)cc3c1=O)Cc1cc3c(cc1-2)OCO3 | 6.51
30 | O=C1c2ccccc2-c2c1c1ccccc1c(=O)n2CCO | 18.2
31 | CCn1c2c(c3cc(OC)c(OC)cc3c1=O)Cc1cc3c(cc1-2)OCO3 | > 100
32 | O=C1c2cc3c(cc2-c2c1c1ccccc1c(=O)n2CCCNCCCO)OCO3 | > 100
33 | COc1cc2c3c(n(CCCN)c(=O)c2cc1OC)-c1cc2c(cc1C3=O)OCO2.Cl | 0.25
34 | COc1cc2c(cc1OC)-c1c(c3ccccc3c(=O)n1CCCCl)C2=O | > 100
35 | COc1cc2c3c(n(CCCCl)c(=O)c2cc1OC)-c1cc2c(cc1C3=O)OCO2 | 68.6
36 | O=C1c2ccccc2-c2c1c1ccccc1c(=O)n2CCCO | 16.2

Tested on: OVCAR-3
Assay: Antiproliferative activity was determined for 50% growth inhibition against human ovarian OVCAR-3 cell line
Assay type: functional
Settings: not given
In short: as §1

Row | SMILES | GI50 [µM]
37 | COc1cc2c(cc1OC)-c1c(c3cc(OC)c(OC)cc3c(=O)n1CCCNCCO)C2=O.Cl | 2.28

Same assay, conditions: Homo sapiens, OVCAR-3

Row | GI50 [µM] | SMILES
38 | 74.2 | O=C1c2ccccc2-c2c1c1ccccc1c(=O)n2CCO
39 | > 100 | COc1cc2c(cc1OC)-c1c(c3ccccc3c(=O)n1CCCCl)C2=O
40 | > 100 | COc1cc2c3c(n(CCCCl)c(=O)c2cc1OC)-c1cc2c(cc1C3=O)OCO2
41 | 28.8 | O=C1c2ccccc2-c2c1c1ccccc1c(=O)n2CCCO

Continued, molecule first:

Row | SMILES | GI50 [µM]
42 | CCCCn1c2c(c3cc(OC)c(OC)cc3c1=O)Cc1cc3c(cc1-2)OCO3 | 91.9
43 | CCn1c2c(c3cc(OC)c(OC)cc3c1=O)Cc1cc3c(cc1-2)OCO3 | > 100
44 | O=C1c2cc3c(cc2-c2c1c1ccccc1c(=O)n2CCCNCCCO)OCO3 | 15
45 | COc1cc2c3c(n(CCCN)c(=O)c2cc1OC)-c1cc2c(cc1C3=O)OCO2.Cl | 0.31

Tested on: DU-145
Assay: Antiproliferative activity was determined for 50% growth inhibition against human Prostate DU-145 cell line
Assay type: functional
Settings: not given
In short: as §1

Row | SMILES | GI50 [µM]
46 | COc1cc2c(cc1OC)-c1c(c3cc(OC)c(OC)cc3c(=O)n1CCCNCCO)C2=O.Cl | 0.07

Same assay, conditions: Homo sapiens, DU-145

Row | GI50 [µM] | SMILES
47 | 16.4 | O=C1c2ccccc2-c2c1c1ccccc1c(=O)n2CCO
48 | > 100 | COc1cc2c(cc1OC)-c1c(c3ccccc3c(=O)n1CCCCl)C2=O
49 | 16.8 | COc1cc2c3c(n(CCCCl)c(=O)c2cc1OC)-c1cc2c(cc1C3=O)OCO2
50 | 9.56 | O=C1c2ccccc2-c2c1c1ccccc1c(=O)n2CCCO

The remaining lines, values behind:

Row | SMILES | GI50 [µM]
51 | CCCCn1c2c(c3cc(OC)c(OC)cc3c1=O)Cc1cc3c(cc1-2)OCO3 | 5.37
52 | CCn1c2c(c3cc(OC)c(OC)cc3c1=O)Cc1cc3c(cc1-2)OCO3 | > 100
53 | O=C1c2cc3c(cc2-c2c1c1ccccc1c(=O)n2CCCNCCCO)OCO3 | 16.7
54 | COc1cc2c3c(n(CCCN)c(=O)c2cc1OC)-c1cc2c(cc1C3=O)OCO2.Cl | 0.04

Tested on: HOP-62
Assay: Antiproliferative activity was determined for 50% growth inhibition against human lung HOP-62 cell line
Assay type: functional
Settings: not given
In short: as §1

Row | SMILES | GI50 [µM]
55 | COc1cc2c(cc1OC)-c1c(c3cc(OC)c(OC)cc3c(=O)n1CCCNCCO)C2=O.Cl | 0.15

Same assay, conditions: Homo sapiens, HOP-62

Row | SMILES | GI50 [µM]
56 | CCCCn1c2c(c3cc(OC)c(OC)cc3c1=O)Cc1cc3c(cc1-2)OCO3 | 12
57 | O=C1c2ccccc2-c2c1c1ccccc1c(=O)n2CCO | 5.62
58 | CCn1c2c(c3cc(OC)c(OC)cc3c1=O)Cc1cc3c(cc1-2)OCO3 | > 100
59 | O=C1c2cc3c(cc2-c2c1c1ccccc1c(=O)n2CCCNCCCO)OCO3 | 7.17
60 | COc1cc2c3c(n(CCCN)c(=O)c2cc1OC)-c1cc2c(cc1C3=O)OCO2.Cl | 0.06
61 | COc1cc2c(cc1OC)-c1c(c3ccccc3c(=O)n1CCCCl)C2=O | > 100
62 | COc1cc2c3c(n(CCCCl)c(=O)c2cc1OC)-c1cc2c(cc1C3=O)OCO2 | 40.4
63 | O=C1c2ccccc2-c2c1c1ccccc1c(=O)n2CCCO | 4.89

Tested on: SN12C
Assay: Antiproliferative activity was determined for 50% growth inhibition against human renal SN12C cell line
Assay type: functional
Settings: not given
In short: as §1

Row | SMILES | GI50 [µM]
64 | COc1cc2c(cc1OC)-c1c(c3cc(OC)c(OC)cc3c(=O)n1CCCNCCO)C2=O.Cl | 0.11

Same assay, conditions: Homo sapiens, SN12C

Row | SMILES | GI50 [µM]
65 | CCCCn1c2c(c3cc(OC)c(OC)cc3c1=O)Cc1cc3c(cc1-2)OCO3 | 21.7
66 | O=C1c2ccccc2-c2c1c1ccccc1c(=O)n2CCO | 16.4
67 | CCn1c2c(c3cc(OC)c(OC)cc3c1=O)Cc1cc3c(cc1-2)OCO3 | > 100
68 | O=C1c2cc3c(cc2-c2c1c1ccccc1c(=O)n2CCCNCCCO)OCO3 | 14.2
69 | COc1cc2c3c(n(CCCN)c(=O)c2cc1OC)-c1cc2c(cc1C3=O)OCO2.Cl | 0.31
70 | COc1cc2c(cc1OC)-c1c(c3ccccc3c(=O)n1CCCCl)C2=O | > 100
71 | COc1cc2c3c(n(CCCCl)c(=O)c2cc1OC)-c1cc2c(cc1C3=O)OCO2 | 24
72 | O=C1c2ccccc2-c2c1c1ccccc1c(=O)n2CCCO | 6.49

Tested on: SF-539
Assay: Antiproliferative activity was determined for 50% growth inhibition against human CNS SF-539 cell line
Assay type: functional
Settings: not given
In short: as §1

Row | SMILES | GI50 [µM]
73 | COc1cc2c(cc1OC)-c1c(c3cc(OC)c(OC)cc3c(=O)n1CCCNCCO)C2=O.Cl | 0.16

Same assay, conditions: Homo sapiens, SF-539

Row | SMILES | GI50 [µM]
74 | CCCCn1c2c(c3cc(OC)c(OC)cc3c1=O)Cc1cc3c(cc1-2)OCO3 | 3.4
75 | O=C1c2ccccc2-c2c1c1ccccc1c(=O)n2CCO | 12.2
76 | CCn1c2c(c3cc(OC)c(OC)cc3c1=O)Cc1cc3c(cc1-2)OCO3 | > 100
77 | O=C1c2cc3c(cc2-c2c1c1ccccc1c(=O)n2CCCNCCCO)OCO3 | 16.2
78 | COc1cc2c3c(n(CCCN)c(=O)c2cc1OC)-c1cc2c(cc1C3=O)OCO2.Cl | 0.26
79 | COc1cc2c(cc1OC)-c1c(c3ccccc3c(=O)n1CCCCl)C2=O | > 100
80 | COc1cc2c3c(n(CCCCl)c(=O)c2cc1OC)-c1cc2c(cc1C3=O)OCO2 | 40.7
81 | O=C1c2ccccc2-c2c1c1ccccc1c(=O)n2CCCO | 52.5
